The target of assay [1] is T1, DNA topoisomerase 1 (Homo sapiens) (UniProt P11387).
T1 sequence (whole entry): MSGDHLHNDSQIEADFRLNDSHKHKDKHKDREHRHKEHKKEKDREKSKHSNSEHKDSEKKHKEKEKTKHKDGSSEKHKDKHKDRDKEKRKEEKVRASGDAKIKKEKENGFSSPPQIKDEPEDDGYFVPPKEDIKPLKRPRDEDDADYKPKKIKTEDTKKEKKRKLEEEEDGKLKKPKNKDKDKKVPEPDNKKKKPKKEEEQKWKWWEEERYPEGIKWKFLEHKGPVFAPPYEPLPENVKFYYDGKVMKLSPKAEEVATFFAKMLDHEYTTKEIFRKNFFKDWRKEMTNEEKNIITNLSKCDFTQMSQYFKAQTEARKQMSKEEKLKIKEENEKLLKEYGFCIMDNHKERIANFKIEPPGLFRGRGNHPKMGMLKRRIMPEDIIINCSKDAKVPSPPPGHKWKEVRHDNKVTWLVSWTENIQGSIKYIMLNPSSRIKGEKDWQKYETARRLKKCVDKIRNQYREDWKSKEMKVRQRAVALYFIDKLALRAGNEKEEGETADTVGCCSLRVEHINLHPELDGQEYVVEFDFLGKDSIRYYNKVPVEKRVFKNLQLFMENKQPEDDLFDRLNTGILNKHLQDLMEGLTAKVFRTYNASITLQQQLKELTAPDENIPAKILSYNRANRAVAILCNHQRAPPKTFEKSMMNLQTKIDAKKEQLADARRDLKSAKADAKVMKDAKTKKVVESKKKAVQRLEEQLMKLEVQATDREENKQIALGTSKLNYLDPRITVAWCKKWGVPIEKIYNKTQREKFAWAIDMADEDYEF
The assay is described as follows: Inhibition of human topoisomerase 1 mediated DNA cleavage assessed as effective drug concentration causing 10% YepG plasmid cleavage relative to camptothecin. The gist of the method:
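Stopped with SDS and proteinase K, 1 h at 37 °C. Alkali-denatured with NaOH/EDTA/sucrose/bromophenol blue, then run on neutral agarose gel.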

A further assay deals with P388. The assay is described as follows: Cytotoxicity against mouse P388 cells after MTT assay. Type of assay: functional, cell-based. Put shortly:
(§1)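 Suspension cultures at 37 °C, 5% CO2, in RPMI with 10% heat-inactivated FBS, 2 mM L-glutamine, penicillin and streptomycin. Continuous 4-day exposure to a range of drug concentrations, then MTT read-out to give IC50. Drug-free control included. At least two runs, six replicate wells each.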

Assay [2] in a line: Cytotoxicity against human RPMI8402 cells after MTT assay. To be noted: RPMI 8402. In kind it is functional, cell-based. Put shortly:
as §1
(Formazan colour is commonly taken as a measure of viable cells.)

Assay [3] is described as follows: Cytotoxicity against camptothecin-resistant and TOP1 deficient mouse P388/CPT45 cells after MTT assay. In kind it is functional, cell-based. To be noted: P388CPT45. Put shortly: as §1
The nature of assay [4]: Cytotoxicity against camptothecin-resistant human CPT-K5 cells after MTT assay. Type of assay: functional, cell-based. The gist of the method: as §1
The nature of assay [5]: Cytotoxicity against multidrug resistant human KBH5.0 cells overexpressing BCRP after MTT assay. Type of assay: functional, cell-based. The conditions noted are these: KBH5.0 cell. Put shortly: (§2)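 IC50 after continuous 4-day exposure to varying drug concentrations, with MTT read at the end of day 4. A drug-free control was included. At least two runs, each in six replicate wells.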

Assay [6] in a line: Cytotoxicity against human KB3-1 cells after MTT assay. Type of assay: functional, cell-based. To be noted: KB 3-1. Put shortly:
as §2

The nature of assay [7]: Cytotoxicity against multidrug resistant human KBV-1 cells overexpressing MDR1 after MTT assay. Type of assay: functional, cell-based. The conditions noted are these: KB-V1. The gist of the method:
as §2

For assay [8], the system named is MDA-MB-435 (human). Kind of assay: Antitumor activity against human MDA-MB-435 cells xenografted in NCR/NU NU mouse assessed as tumor volume measured on day 49 initially dosed at 2 mg/kg, ip qd x 5/week for 2 weeks and was gradually increased to 6 mg/kg x 5/week schedule. A general note: A xenograft is tissue or cells of one species grown in another, often human tumour cells in immunodeficient mice.

Assay [9] concerns MDA-MB-435 (human). Kind of assay: Antitumor activity against human MDA-MB-435 cells xenografted in NCR/NU NU mouse assessed as tumor volume measured on day 28 initially dosed at 2 mg/kg, ip qd x 5/week for 2 weeks and was gradually increased to 6 mg/kg x 5/week schedule.
The test system of assay [10] is MDA-MB-435 (human). Kind of assay: Antitumor activity against human MDA-MB-435 cells xenografted in NCR/NU NU mouse assessed as tumor volume measured on day 35 initially dosed at 2 mg/kg, ip qd x 5/week for 2 weeks and was gradually increased to 6 mg/kg x 5/week schedule.
Assay [11] relates to MDA-MB-435 (human). Kind of assay: Antitumor activity against human MDA-MB-435 cells xenografted in NCR/NU NU mouse assessed as tumor volume measured on day 21 initially dosed at 2 mg/kg, ip qd x 5/week for 2 weeks and was gradually increased to 6 mg/kg x 5/week schedule.
Assay [12] has as its system MDA-MB-435 (human). Kind of assay: Antitumor activity against human MDA-MB-435 cells xenografted in NCR/NU NU mouse assessed as tumor volume measured on day 42 initially dosed at 2 mg/kg, ip qd x 5/week for 2 weeks and was gradually increased to 6 mg/kg x 5/week schedule.
Assay [13] deals with MDA-MB-435 (human). Kind of assay: Antitumor activity against human MDA-MB-435 cells xenografted in NCR/NU NU mouse assessed as tumor volume measured on day 7 initially dosed at 2 mg/kg, ip qd x 5/week for 2 weeks and was gradually increased to 6 mg/kg x 5/week schedule.
Assay [14] deals with MDA-MB-435 (human). Kind of assay: Antitumor activity against human MDA-MB-435 cells xenografted in NCR/NU NU mouse assessed as tumor volume measured on day 14 initially dosed at 2 mg/kg, ip qd x 5/week for 2 weeks and was gradually increased to 6 mg/kg x 5/week schedule.
Where [15] appears, read: in the assay text read “relative to topotecan” for “relative to camptothecin”.

Turning to `COc1cc2c(=O)n(CCN(C)CC(F)(F)F)c3c4cc5c(cc4ncc3c2cc1OC)OCO5`, the Activity in assay [1] (setting [15]) was greater than 10. The IC50 (in general, the concentration that gives 50% inhibition) in the assay with P388 is 250 nM; in assay [2], 250 nM; in assay [3], greater than 10000 nM; in [4] it was greater than 10000 nM; in assay [5] it was 630 nM; in assay [6] it was 410 nM. In addition, in assay [7], half-maximal inhibition (IC50) required 1000 nM.
Take `COc1cc2c(=O)n(CCN(C)CC#N)c3c4cc5c(cc4ncc3c2cc1OC)OCO5`: the Activity with MDA-MB-435 (human) [8] was 919 mm3; in the assay on MDA-MB-435 (human) [9] it was 392 mm3; with MDA-MB-435 (human) [10] it was 528 mm3; in the assay on MDA-MB-435 (human) [11] it was 370 mm3; in [1] (setting [15]) it was less than 0.2; with MDA-MB-435 (human) [12], 669 mm3. Moreover, the Activity worked out at 149 mm3 in the assay on MDA-MB-435 (human) [13] and 222 mm3 in the assay with MDA-MB-435 (human) [14]. The IC50 in the assay on P388 came to 3 nM; in assay [2] it was 4 nM; in [3], 220 nM; in [4], 980 nM; in assay [5] it was 27 nM; in [6], 5 nM. This compound also registered an IC50 in assay [7] of 43 nM.
For the compound `CCOc1cc2c(=O)n(CCN(C)C)c3c4cc5c(cc4ncc3c2cc1OCC)OCO5`, the Activity in assay [1] is greater than 10. Besides, the IC50 in the assay on P388 came to 15 nM; in [2], 150 nM; in assay [3], 13 nM; in [4] it was 140 nM; in assay [5] it was 100 nM; in assay [6], 70 nM. Further, half-maximal inhibition in assay [7] (IC50) required 190 nM.
`COc1cc2c(=O)n(CCN(CC(F)(F)F)C(C)C)c3c4cc5c(cc4ncc3c2cc1OC)OCO5`: the Activity in assay [1] (setting [15]) is greater than 10. Further, the IC50 is 1100 nM with P388; 1900 nM in assay [2]; greater than 10000 nM in assay [3]; greater than 10000 nM in assay [4]; 1100 nM in assay [5]; 1000 nM in [6]. This compound also displayed an IC50 in [7] of 4400 nM.
Take `CCN(CCn1c(=O)c2cc(OC)c(OC)cc2c2cnc3cc4c(cc3c21)OCO4)CC(F)(F)F`: the Activity is 718 mm3 with MDA-MB-435 (human) [8]; 310 mm3 in the assay on MDA-MB-435 (human) [9]; 435 mm3 in the assay with MDA-MB-435 (human) [10]; 268 mm3 in the assay on MDA-MB-435 (human) [11]; greater than 10 in [1] (setting [15]); 543 mm3 in the assay on MDA-MB-435 (human) [12]. Moreover, the Activity with MDA-MB-435 (human) [13] is 127 mm3; with MDA-MB-435 (human) [14], 176 mm3. The IC50 in the assay with P388 was 610 nM; in assay [2], 700 nM; in assay [3], greater than 10000 nM; in [4] it was greater than 10000 nM; in [5] it was 750 nM; in assay [6] it was 650 nM. The compound also yielded an IC50 in assay [7] of 2900 nM.
Take `CC[C@@]1(O)C(=O)OCc2c1cc1n(c2=O)Cc2cc3ccccc3nc2-1` [CAMPTOTHECIN]: the IC50 is 6 nM in assay [2], greater than 10000 nM in assay [3] and greater than 10000 nM in assay [4].
For the compound `C#CCN(CC)CCn1c(=O)c2cc(OC)c(OC)cc2c2cnc3cc4c(cc3c21)OCO4`, the Activity with MDA-MB-435 (human) [8] is 488 mm3; with MDA-MB-435 (human) [9], 204 mm3; with MDA-MB-435 (human) [10], 331 mm3; with MDA-MB-435 (human) [11] it was 170 mm3; in assay [1] (setting [15]) it was greater than 10; in the assay on MDA-MB-435 (human) [12], 349 mm3. Further, the results for the Activity in the assay with MDA-MB-435 (human) [13] and in the assay with MDA-MB-435 (human) [14] were 115 mm3 and 106 mm3, respectively. Further, the IC50 was 35 nM with P388; 17 nM in [2]; 2300 nM in assay [3]; greater than 10000 nM in [4]; 110 nM in assay [5]; 70 nM in assay [6]. Moreover, the IC50 in assay [7] is 100 nM.
With `CCN(CC#N)CCn1c(=O)c2cc(OC)c(OC)cc2c2cnc3cc4c(cc3c21)OCO4`, the Activity was 435 mm3 in the assay on MDA-MB-435 (human) [8]; 202 mm3 with MDA-MB-435 (human) [9]; 293 mm3 with MDA-MB-435 (human) [10]; 178 mm3 with MDA-MB-435 (human) [11]; less than 0.2 in assay [1] (setting [15]); 361 mm3 in the assay with MDA-MB-435 (human) [12]. Besides, the Activity came to 100 mm3 with MDA-MB-435 (human) [13] and 156 mm3 with MDA-MB-435 (human) [14]. The IC50 with P388 turned out to be 1 nM; in assay [2] it was 1 nM; in [3], 130 nM; in [4], 670 nM; in assay [5] it was 7 nM; in assay [6], 4 nM. For the same compound, half-maximal inhibition in [7] (IC50) was put at 34 nM.
Take `CC[C@@]1(O)C(=O)OCc2c1cc1n(c2=O)Cc2cc3c(CN(C)C)c(O)ccc3nc2-1` [TOPOTECAN]: the Activity in assay [1] (setting [15]) worked out at 1. The half-inhibitory concentration (IC50) in assay [2] was 21 nM; in [3] it was greater than 10000 nM; in assay [4], greater than 10000 nM; in assay [5], 440 nM; in [6], 40 nM.
Turning to `C#CCN(CCn1c(=O)c2cc(OC)c(OC)cc2c2cnc3cc4c(cc3c21)OCO4)C(C)C`, the Activity is 357 mm3 in the assay on MDA-MB-435 (human) [8]; 170 mm3 in the assay on MDA-MB-435 (human) [9]; 234 mm3 in the assay with MDA-MB-435 (human) [10]; 165 mm3 in the assay with MDA-MB-435 (human) [11]; greater than 10 in assay [1] (setting [15]); 310 mm3 in the assay on MDA-MB-435 (human) [12]. Further, the Activity in the assay on MDA-MB-435 (human) [13] is given as 99 mm3; in the assay with MDA-MB-435 (human) [14], 112 mm3. Also, the IC50 in the assay on P388 is 80 nM; in [2], 65 nM; in assay [3], 3700 nM; in assay [4], greater than 10000 nM; in [5] it was 70 nM; in assay [6], 100 nM. This compound showed an IC50 in assay [7] of 430 nM.

The values are drawn from ChEMBL document CHEMBL1142488, “Synthesis of N-substituted 5-[2-(N-alkylamino)ethyl]dibenzo[c,h][1,6]naphthyridines as novel topoisomerase I-targeting antitumor agents” (Bioorg Med Chem, 2008).
